From PubChem BioAssay
The sample as a whole holds a higher share of hits than the screen did.
PGC1a acetyl up: raises PGC1a acetylation signal in U2OS cells | 350,000 tested, 0.21% active | AID 651723 | activation, % at 15.6 µM | U2OS PGC1a acetylation AlphaScreen, overnight;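 active = every replicate reaching activation of at least 50%, whatever the mean replicate activation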;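 also: hits raise the AlphaScreen acetylation signal above neutral controls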
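Test system: U2OS cells expressing flag-PGC1a plus GCN5; Amount: 7000 U2OS cells per well; Compound: single test concentration per compound; Incubation: compound overnight at 37 °C, each detection step 1 h RT; Signal: AlphaScreen lysate read.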
* = called active by the depositor.

SMILES	PGC1a acetyl up
Cc1ccc(NC2=C/C(=N\S(=O)(=O)c3cccs3)c3ccccc3C2=O)c(C)c1	-93
Cc1cc(NS(=O)(=O)c2ccc(NC(=O)CCCOc3ccccc3)cc2)no1	52*
O=C(Oc1ccc[nH]c1=O)c1cc([N+](=O)[O-])cc([N+](=O)[O-])c1	-53
O=C(N/N=C/c1cccc([N+](=O)[O-])c1)C1COc2ccccc2O1 (configuration not stated)	188*
Cc1cccc(N(CC(=O)NC(C)(C)C)C(=O)CNC(=O)c2cccs2)c1	-47
COC(=O)c1ccc2c(c1)C(C)(C)C(/C=C/c1ccccc1O)=[N+]2C	52*
O=C(CC1SC(=Nc2ccc3c(c2)OCCO3)NC1=O)Nc1ccc(F)cc1F (configuration not stated)	189*
N#C[C@@H]1[C@H](c2ccccc2C2=CCCCC2)[C@H](CO)N1C(=O)Cc1ccncc1	-45
CCc1nc(N)nc(N)c1-c1ccc(Cl)cc1	-48
CC(C)(O)C#Cc1ccc(C(=O)NC(CCCNC(N)=O)C(=O)O)s1 (configuration not stated)	-82
Cc1cc2c(c(/C=C/C(=O)c3ccccc3)c1)OC1(C=C2)Oc2ccccc2C(=O)N1C (configuration not stated)	-50
CCOC(=O)c1c(C)n(C)c2ccc(OCC(O)Cn3nc(C)c(Br)c3C)cc12 (configuration not stated)	61*
CCn1c(CSc2nnc3ccccn23)nc2cc(C(=O)O)ccc21	-48
O=C(CC(Nc1ccc(F)cc1)C(=O)O)c1ccccc1 (configuration not stated)	76*
O=C(CSc1nnc(-c2ccncc2)n1-c1ccc(Cl)cc1)NCc1cccs1	81*
Cn1nc(C(=O)N2CCCCC2)c2c1-c1ccccc1S(=O)(=O)C2	-48
O=C(C[C@@H]1C[C@@H]2c3cc(NC(=O)Nc4ccccc4F)ccc3O[C@@H]2[C@H](CO)O1)NCc1ccc(Oc2ccccc2)cc1	-41
CCN(CC)CCOc1ccc(/C(=C(/Cl)c2ccccc2)c2ccccc2)cc1	99*
O=C(O)c1ccccc1C(=O)N1CCN(C(=O)c2ccccc2Cl)CC1	-50
O=C(CN1C(=O)C2CC=CCC2C1=O)Nc1nccs1 (configuration not stated)	-50
Cc1ccccc1OCC(=O)N/N=C/c1cc2ccccc2nc1Cl	59*
COC(=O)c1cccc(NC(=O)CSc2nc3cccnc3n2C)c1	-53
Cc1ccc(S(=O)(=O)NC2=NCCCCC2)cc1	-46
CC(C)(CO)CNc1ccn2nccc2n1	-43
COc1cc(-c2cnc3c(NC=O)cc(-c4ccccc4Cl)cn23)cc(OC)c1OC	102*
SMILES	PGC1a acetyl up
CCOC(=O)C1CCN(Cc2ccc(O)c3ncccc23)CC1	61*
COCCNC(=O)C(c1ccc(F)cc1)N(Cc1ccco1)C(=O)CCC(=O)Nc1nccs1 (configuration not stated)	-41
Cc1ccccc1CS(=O)(=O)c1nnc([C@H](Cc2ccccc2)NC(=O)OC(C)(C)C)o1	-55
CC(=O)c1c(-c2ccccc2)[nH]c2ccccc12	61*
C[C@@H]1CN([C@H](C)CO)C(=O)CCCn2cc(nn2)CO[C@H]1CN(C)C(=O)Nc1ccc(C(F)(F)F)cc1	-49
O=C(Nc1ccc(CN2CCOCC2)cc1)c1ccc(F)cc1	-54
C=CCNC(=O)c1ccc(CN2CCC(Cc3ccccc3)CC2)cc1	-48
Cc1cccc(OC2(c3ccccc3)OC(=O)c3ccccc32)c1C (configuration not stated)	91*
COc1cccc2sc(Nc3nc(-c4ccccn4)cs3)nc12	60*
N#Cc1ccc(Cn2c(=O)c(C#N)c3n(c2=O)CCC3)cc1	-47
COc1ccc(-c2ccc(/C=N/NC(=O)Cc3nnc(N)s3)o2)cc1Cl	-57
COc1cccc(N(C(=O)CCl)C(C(=O)NCCc2ccccc2)c2cccs2)c1 (configuration not stated)	-29
Cc1ccc2nsnc2c1S(=O)(=O)N(Cc1ccco1)Cc1cc2cccc(C)c2[nH]c1=O	-47
C=CCNc1nnc(SC2CC(=O)N(c3ccc(OC)cc3)C2=O)s1 (configuration not stated)	75*
COCCOc1ccc(C(F)(F)F)cc1NC(=O)CN1C(=O)NC2(CCCc3ccccc32)C1=O (configuration not stated)	-55
C=C1C(=O)[C@]23C[C@H]1CCC2[C@@]1(C)C(C[C@@H]3O)[C@](C)(C(=O)OC)CC[C@@H]1O (some centres not stated)	-92
CSc1cccc(N2CC(C(=O)NCCN3C(=O)S/C(=C\c4cccnc4)C3=O)CC2=O)c1 (configuration not stated)	-75
CC1=C(Cl)C2=NS(=O)(=O)CCN2C=C1Cl	-47
COc1ccc(N=C2SC(C(N)=O)CC(=O)N2Cc2ccc3c(c2)OCO3)cc1 (configuration not stated)	-54
Cc1ccc(NC(=O)c2c(C)nn(-c3ccccc3)c2Cl)c(C)c1	-41
CNc1ccc2ncc(-c3ccc(OC)c(OC)c3)n2n1	-58
COc1cc(C2Nc3cccc4cccc(c34)N2)ccc1OC(C)=O	-56
Cc1cc(C)nc(NC(=O)c2c(-c3ccccc3Cl)noc2C)n1	77*
O=C(Cc1ccc(-n2cccc2)cc1)NCc1cccs1	58*
